# Published values collected from several papers.
# Compare with care: the assays were run in different laboratories.
# Cell line: UACC-257
# Observed: cell growth or viability
SMILES,technique,concentration,measurement,value
NC(=O)c1cc(Cl)ccc1NC(=O)COc1ccccc1,,,GI50,> 100 µM
O=C1Nc2ccccc2C1=NNc1nnc2n1N=C(c1ccccc1)CS2,SRB,10 µM,inhibition,11%
COc1ccc(-c2ccc(-c3ccc(C(=N)N)nc3)s2)cc1Cl,SRB,,GI50,1.88 µM
COc1ccc(C(=O)/C=C/c2cccc(Cl)c2Cl)cc1S(N)(=O)=O,SRB,10 µM,inhibition,65%
COc1ccc(C2=Nn3c(NN=C4C(=O)Nc5ccc(Cl)cc54)nnc3SC2)cc1,SRB,10 µM,inhibition,27%
O=C1NCCc2[nH]c(-c3ccncc3)cc21,,,IC50,> 10 µM
COc1ccc(C(=O)/C=C/c2cc3c(cc2Br)OCO3)cc1S(N)(=O)=O,SRB,10 µM,inhibition,36%
COc1cc(-c2ccc(-c3ccc(C(=N)N)nc3)s2)cc(OC)c1OC,SRB,,GI50,2.15 µM
O=C1NC(=NCc2cccs2)S/C1=C\c1ccc2ncccc2c1,,,IC50,> 10 µM
